The target of experiment [1] is GABA-A receptor; anion channel. The experiment is described as follows: Inhibition of specific binding of 1.5 nM [3H]diazepam to rat brain benzodiazepine receptors.
Another experiment deals with Rattus norvegicus. The experiment is described as follows: Percent change in Geller-Seifter conflict schedule was determined in Long-Evans rats after (po) administration of gavage of 25 mg/kg. Format: functional. A digest of the protocol: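 Long-Evans rats on a modified Geller-Seifter operant conflict schedule, with conflict-period responding scored. Compounds given by oral gavage as a 0.5% methylcellulose suspension at 25 mg/kg. Chlordiazepoxide reference given at 20 mg/kg.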

The record followed here is ChEMBL document CHEMBL1124933, “Benzodiazepine receptor binding activity of 8-substituted-9-(3-substituted-benzyl)-6-(dimethylamino)-9H-purines” (J Med Chem, 1990).

For orientation: IC50 means the point on the concentration scale where inhibition reaches its midpoint. Low values mean inhibition by little substance, high ones a need for much substance.

In turn, `CN(C)c1ncnc2c1nc(Br)n2Cc1cccc(NS(C)(=O)=O)c1` had an IC50 in experiment [1] of 1500 nM.
In experiment [1], `Cc1nc2c(N(C)C)ncnc2n1Cc1ccccc1` returned an IC50 of 8500 nM.
The molecule `CN(C)c1ncnc2c1nc(Br)n2Cc1cccc(NC=O)c1` returned an IC50 in experiment [1] of 11 nM. Further, in the experiment on Rattus norvegicus, the Change amounted to 9%.
On to `CN(C)c1ncnc2c1nc(N(C)C)n2Cc1cccc(N)c1`, for which the IC50 in experiment [1] was 600 nM. Moreover, the Change in the experiment on Rattus norvegicus is reported as -3%.
In the case of `CNc1nc2c(N(C)C)ncnc2n1Cc1cccc(NC=O)c1`, the IC50 in experiment [1] came out at 360 nM.
On the same count and under the same terms, the figure for `CNc1nc2c(N(C)C)ncnc2n1Cc1ccccc1` is 17000 nM.
Molecule `CN(C)c1ncnc2c1nc(Br)n2Cc1cccc(N)c1` registered an IC50 in experiment [1] of 110 nM. In addition, in the experiment with Rattus norvegicus, the Change came to 2%.
The molecule `CN(C)c1ncnc2c1nc(N(C)C)n2Cc1ccccc1` displayed an IC50 in experiment [1] of 5700 nM.
Still for that read-out and setting: the figure for `COC(=O)Nc1cccc(Cn2c(Br)nc3c(N(C)C)ncnc32)c1` is 5300 nM; for `CN(C)c1ncnc2c1nc(Br)n2Cc1ccccc1` it is 3000 nM.
Take `CN(C)c1ncnc2c1nc(N(C)C)n2Cc1cccc(NC=O)c1`: the IC50 in experiment [1] is 110 nM. The Change in the experiment with Rattus norvegicus is 0%.
`COc1nc2c(N(C)C)ncnc2n1Cc1ccccc1`: in experiment [1], the IC50 amounted to 5400 nM.
The molecule `CN(C)c1ncnc2c1nc(Cl)n2Cc1cccc(N)c1` registered an IC50 in experiment [1] of 190 nM. Also, the Change in the experiment on Rattus norvegicus came to 15%.
In experiment [1], `CNc1nc2c(N(C)C)ncnc2n1Cc1cccc(N)c1` gave an IC50 of 7300 nM.
In experiment [1], `CN(C)c1ncnc2c1nc(O)n2Cc1cccc(NC=O)c1` returned an IC50 of 130 nM. Besides, the Change in the experiment with Rattus norvegicus is recorded as -15%.
Take `COc1nc2c(N(C)C)ncnc2n1Cc1cccc(N)c1`: the IC50 in experiment [1] amounted to 1000 nM. For the same molecule, the Change with Rattus norvegicus was found to be 13%.
Molecule `CC(=O)Nc1cccc(Cn2c(Br)nc3c(N(C)C)ncnc32)c1` returned an IC50 in experiment [1] of 840 nM. For the same molecule, the Change in the experiment with Rattus norvegicus came out at 3%.
In the case of `CN(C)c1ncnc2c1nc(Br)n2Cc1cccc(NC(N)=O)c1`, the IC50 in experiment [1] was found to be 25 nM. The Change in the experiment on Rattus norvegicus was 9%.
Take `CN(C)c1ncnc2c1ncn2Cc1cccc(NC=O)c1`: in experiment [1], the IC50 was 34 nM. In the experiment on Rattus norvegicus, the Change is recorded as -2%.
Consider `CN(C)c1ncnc2c1nc(Br)n2Cc1cccc(NC(=O)c2ccccc2)c1`, for which the IC50 in experiment [1] was found to be 8000 nM.
On the same count and under the same terms, the figure for `CN(C)c1ncnc2c1nc(O)n2Cc1cccc(N)c1` is 1800 nM.
